Molecules are shown by their SMILES. Values after ≈ are worked out from the molar mass of the structure shown. A value given as a limit tells only on which side of the number the result lay.

Test [1] concerns MCF-7 breast cancer cell line. Kind of test: MTT cytotoxicity assay on MCF-7. The format is cell-based. Particulars: Homo sapiens, MCF7, 48 h. Put shortly:
(§1)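 Cells held in RPMI-1640 or DMEM with 2 mM L-glutamine, 1% penicillin/streptomycin and 10% FBS at 37 °C, 5% CO2. Seeded in triplicate at 5000 cells per well, then treated next day with test extract or compound. After 48 h exposure, MTT reagent added for 3 h and signal read at 570 nm. IC50 estimated from the viability data.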

Test [2] concerns HepG2 liver cancer cell line. Kind of test: MTT cytotoxicity assay on HepG2. In kind it is cell-based. As to conditions: Homo sapiens, HepG2, 48 h. Put shortly:
as §1

The subject of test [3] is MDA-MB-231 breast cancer cell line. Description: MTT cytotoxicity assay on MDA-MB-231. In kind it is cell-based. As to conditions: Homo sapiens, MDA-MB-231, 48 h. Put shortly:
as §1

The subject of test [4] is HSF normal cell line. Kind of test: MTT cytotoxicity assay on HSF. In kind it is cell-based. As to conditions: 48 h. Put shortly:
as §1

Test [5] has as its system breast cancer cells. Particulars: cited from earlier work.
Test [6] has as its system gastric cancer cells. As to conditions: via PI3K/Akt/Snail pathway; cited from earlier work.
Test [7] deals with breast and skin cancer cells. As to conditions: cancer versus normal cells; cited from earlier work.
The test system of test [8] is breast and colon cancer cells. As to conditions: cited from earlier work.
Test [9] relates to SPC-1-A, Bcap37, and HepG2 cancer cells. As to conditions: via the mitochondrial apoptotic pathway; cited from earlier work.
For test [10], the system named is protein tyrosine kinases v-src and pp60src. Particulars: cited from earlier work.
Test [11] relates to breast and bone cancers. As to conditions: cited from earlier work.
Test [12] concerns pancreatic cancer cells. As to conditions: by blocking NF-κB activation; cited from earlier work.

As for `COc1cccc2c1C(=O)c1c(O)c3c(c(O)c1C2=O)C[C@@](O)(C(=O)CO)C[C@@H]3O[C@H]1C[C@H](N)[C@H](O)[C@H](C)O1` [Doxorubicin, reference compound], the IC50 amounted to 2.17 µg/mL (≈ 3.99 µM) in test [1], 2.48 µg/mL (≈ 4.56 µM) in [2] and 7.05 µg/mL (≈ 13 µM) in [3].
Consider `CC(=O)Oc1ccc2c(c1OC(C)=O)C(=O)c1ccccc1C2=O` [alizarin-1,2-diacetate, 1,2-Diacetoxyanthraquinone], for which the IC50 in [1] is 135 µg/mL (≈ 416 µM); in test [2] it was not below 50 µg/mL; in [4], 142 µg/mL (≈ 437 µM); in [3] it was 127 µg/mL (≈ 391 µM).
For `COc1ccc(-c2cc(=O)c3c(O)cc(O)cc3o2)cc1` [acacetin], the “induction of cell death” value in test [5] was “caused RIP1-dependent necroptotic death and prolonged ERK1/2 activation”. Moreover, the “effect on invasion, migration and TGF-β1-induced EMT” value in test [6] is “prevented gastric cancer cells from invasively migrating and developing TGF-β1-induced epithelial-to-mesenchymal transition”.
On to `O=C1c2ccccc2C(=O)c2c(O)cc(O)cc21` [xanthopurpurin], for which the selective toxicity result in test [7] is “high selective toxicity toward breast and skin cancer cells at lower concentrations without inducing toxicity toward normal cells”.
Regarding `O=C1c2ccccc2C(=O)c2c(O)c(O)cc(O)c21` [purpurin], the IC50 in test [1] turned out to be 148 µg/mL (≈ 577 µM); in test [2], 179 µg/mL (≈ 700 µM); in test [4], 201 µg/mL (≈ 783 µM); in test [3], 244 µg/mL (≈ 954 µM).
On to `COc1ccc2c(c1O)C(=O)c1ccccc1C2=O` [2-methyl alizarin, 1-Hydroxy-2-methoxyanthracene-9,10-dione], for which the IC50 in [1] amounted to 52.1 µg/mL (≈ 205 µM); in [2], 8.88 µg/mL (≈ 34.9 µM); in test [4] it was 67 µg/mL (≈ 264 µM); in test [3] it was 83 µg/mL (≈ 327 µM).
Consider `O=C1c2ccccc2C(=O)c2cc(O)ccc21` [2-hydroxyanthraquinone], for which, in test [8], the induction of apoptosis entry is “resulting in apoptosis via inhibiting antiapoptotic pathways”. Further, the “effect on cell growth” value in [9] is “arrested the growth”. Also, the “inhibitory activity against protein tyrosine kinases” value in test [10] was “exhibited inhibitory activity”.
Turning to `O=C1c2ccccc2C(=O)c2c1ccc(O)c2O` [alizarin], the half-maximal inhibitory concentration (IC50) in test [1] stood at 66.9 µg/mL (≈ 279 µM); in [2] it was 99.4 µg/mL (≈ 414 µM); in test [4] it was 111 µg/mL (≈ 462 µM); in test [3], 52.6 µg/mL (≈ 219 µM). The “effect on breast and bone cancers” value in test [11] was “impaired both breast and bone cancers by inducing cell cycle arrest in the S phase and inhibiting ERK phosphorylation”. Besides, the “effect on cell growth” value in [12] is given as “prevented pancreatic cancer cells from growing”.
Take `CC(=O)Oc1ccc2c(c1O)C(=O)c1ccccc1C2=O` [alizarin-2-acetate, 9,10-Dihydro-1-hydroxy-9,10-dioxoanthracen-2-yl Acetate]: the IC50 in test [1] was 120 µg/mL; in [2] it was not below 50 µg/mL; in [4], 151 µg/mL; in test [3] it was 157 µg/mL.

Source of the values: paper PMC11983213 (ACS Omega, 2025).
